Rows were chosen to be rich in hits. Some 5% of all compounds tested hit in one or more screens of this group.
XBP1 UPR activ – adaptive UPR (XBP1) activation; AID 463104; CHO-XBP1 luciferase reporter, IRE1-XBP1 UPR activation, luminescence; percent of tunicamycin response, DMSO as zero; activation, % at 20 µM; 330,000 tested, 0.33% active;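 active = versus positive control, 20 µM dose yields 30% or more activation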;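 note: 100% = tunicamycin at 10 µg/mL and 0% = DMSO only wells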
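Material: CHO cell line with stable XBP1 luciferase reporter; buffer or medium: F12 medium containing 10% fetal bovine serum; compound: single point, 20 µM final compound, 1% DMSO; incubation: 6 h treatment, 37 °C; measured by: glow luminescence from Steady-Glo reagent; evaluation: activation, % of tunicamycin; control set: tunicamycin high, DMSO low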
Mdm2-MdmX inh – disrupts the human Mdm2-MdmX interaction | SaOS-2 split-luciferase Mdm2/MdmX complementation, luminescence | 330,000 tested, 3% active | inhibition, % at 8 µM;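 active = inhibition of at least 50% at 8 µM in the primary screen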
Target sequence (O15151 whole entry, looked up): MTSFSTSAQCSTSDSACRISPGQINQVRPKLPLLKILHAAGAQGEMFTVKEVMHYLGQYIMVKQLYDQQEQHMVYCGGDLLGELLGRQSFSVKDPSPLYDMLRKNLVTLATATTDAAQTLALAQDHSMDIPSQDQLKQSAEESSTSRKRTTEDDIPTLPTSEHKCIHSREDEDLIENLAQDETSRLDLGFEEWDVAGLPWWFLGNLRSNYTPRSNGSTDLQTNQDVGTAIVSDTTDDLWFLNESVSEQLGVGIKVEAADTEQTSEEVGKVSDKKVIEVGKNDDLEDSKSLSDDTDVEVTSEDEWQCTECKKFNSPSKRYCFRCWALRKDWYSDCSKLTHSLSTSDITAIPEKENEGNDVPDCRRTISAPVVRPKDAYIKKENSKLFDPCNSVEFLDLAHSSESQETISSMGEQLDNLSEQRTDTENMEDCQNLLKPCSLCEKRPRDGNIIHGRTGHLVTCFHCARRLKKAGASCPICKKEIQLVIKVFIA
Target sequence (Q00987 whole entry, looked up): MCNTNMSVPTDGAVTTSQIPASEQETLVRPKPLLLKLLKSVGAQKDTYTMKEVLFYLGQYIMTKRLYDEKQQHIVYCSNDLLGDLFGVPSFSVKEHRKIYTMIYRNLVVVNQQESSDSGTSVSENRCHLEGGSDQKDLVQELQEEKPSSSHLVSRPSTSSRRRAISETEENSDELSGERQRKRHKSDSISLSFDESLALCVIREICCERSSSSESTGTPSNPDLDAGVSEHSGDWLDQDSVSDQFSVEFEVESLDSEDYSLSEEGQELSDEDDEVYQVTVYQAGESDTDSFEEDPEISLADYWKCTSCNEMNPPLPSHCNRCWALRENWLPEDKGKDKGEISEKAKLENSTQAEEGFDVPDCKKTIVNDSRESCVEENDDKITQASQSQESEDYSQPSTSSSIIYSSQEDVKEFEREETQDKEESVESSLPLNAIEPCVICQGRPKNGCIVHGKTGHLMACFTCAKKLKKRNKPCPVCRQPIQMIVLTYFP
Beta apoptosis – blocks beta cell apoptosis | INS-1E cytokine-induced death, ATP luminescence, 48 h; percent of positive-control rescue, neutral wells zero | protection from apoptosis, % (test concentration not listed) | 300,000 tested, 0.8% active;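 active = Every replicate reaches about 75%, or at least half do and their mean reaches it too, limit read from the data; inconclusive = At least half of replicates reach the limit but their mean does not; inactive = Under half of replicates reach the limit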;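 note: 0% = cytokine-treated negative control wells and 100% = positive control rescue; higher means more ATP so stronger rescue from cytokine killing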
UPR CHOP act – activators of apoptotic arm of unfolded protein response (CHOP); AID 449763; activation, % at 10 µM; 330,000 tested, 0.34% active; CHO-CHOP luciferase reporter, UPR activation, luminescence; percent of tunicamycin response over DMSO baseline;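 active = at 10 µM dose, activation of 40% or more, normalized to positive control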;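 note: 100% = tunicamycin at 10 µg/mL and 0% = DMSO alone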
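System: CHO-CHOP luciferase reporter cell line; amount: 500 cells/well; buffer or medium: F12 medium containing 10% fetal bovine serum; incubation: 6 h compound exposure at 37 °C after overnight seeding; measured by: luciferase luminescence after 10 min with Steady-Glo reagent; evaluation: % reporter activation, DMSO baseline versus tunicamycin full activation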
CSC inhib – blocks cancer stem cells; 300,000 tested, 1.1% active; AID 2717; cancer stem cell-like cells viability, luminescence; inhibition, % at 7.5 µM; in the data active = inhibition above about 75%; inconclusive = no clear call, values can overlap the other calls; tested in HMLE shEcad cells
T cruzi inh – blocks replication of Trypanosoma cruzi. 300,000 tested, 1.4% active. AID 1885. T. cruzi beta-gal in NIH3T3, luminescence, 90 h. inhibition, % (concentration not given with the values);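 active = mean inhibition across valid replicates above about 55%, limit read from the data; inconclusive = mean below that limit but half or more replicates reach it; inactive = mean below it, under half of replicates reach it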;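 note: signal also drops with host cell toxicity which is not excluded here; 0% = plate median of DMSO wells and 100% = zero luminescence signal; higher percent means less beta-gal luminescence so fewer parasites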
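System: Mouse NIH/3T3 fibroblasts infected with β-gal-expressing T. cruzi Tulahuen C4 | Quantity: NIH/3T3 cells, 5,000 per well | Reagent: 5000 reporter trypomastigotes per well | Dosing: Compound pinned at 50 nL/well, DMSO | Schedule: 3 h host attachment, then at least 90 h co-culture | Detection: GalScreen luminescence, 60 min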
Mdm2 MdmX conf – human Mdm2/MdmX binding inhibition, confirmed; shares compounds with Mdm2-MdmX inh; luminescent assay; inhibition, % at 8 µM; 10,000 tested, 55% active; AID 489028; in the data active = inhibition above about 40%
Full FLuc ctr – full-length luciferase inhibition in Mdm2/MdmX counter-screen | shares compounds with Mdm2-MdmX inh | SaOS-2 full-length luciferase counterscreen, luminescence | inhibition, % at 8 µM | 6,200 tested, 77% active | AID 504607;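 active = mean inhibition at 8 µM reaching about 37%, which flags the compound as non-specific, limit read from the data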;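 note: p53-null SaOS-2 cells with luciferase driven by a doxycycline-inducible promoter; compound on cells about two nights before reading with doxycycline added after day one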
Numbers without * were called inactive; ? = inconclusive; / = no result given.

SMILES	XBP1 UPR activ	Mdm2-MdmX inh	Beta apoptosis	UPR CHOP act	CSC inhib	T cruzi inh	Mdm2 MdmX conf	Full FLuc ctr
CN1CCc2cccc3c2C1Cc1ccc(O)c(O)c1-3 (stereo not drawn)	-6	-16	-5	-1	1	1	/	/
CCc1noc(C)c1C(=O)NNC(=O)COc1ccc(C)c(C)c1	-2	0	-2	0	6	-3	/	/
CCCCN1CC(=O)N2[C@H]3c4cc(Br)ccc4OC[C@@H]3[C@H](C(=O)OCC)[C@]2(C)C1=O	-1	21	-4	-3	15	/	/	/
O=C(CCCC(=O)Nc1cccc(Br)c1)N/N=C/c1cc([N+](=O)[O-])ccc1O	-6	74*	13	0	-7	1	35	/
Cc1cccc2cc(C#N)c(SCC(=O)NNC(=O)Cc3ccccc3)nc12	-1	78*	0	-1	-7	3	-2	/
O=C(N/N=C/c1cccc(C(F)(F)F)c1)C1CCN(c2ncc(C(F)(F)F)cc2Cl)CC1	21	64*	/	-3	4	-9	-2	/
Cc1cccc(-c2cc3nc(C)cc(NCCCN(C)C)n3n2)c1	0	65*	/	-1	/	46	20	/
COc1ccccc1-c1nc(-c2ccccc2)nc(N2CCN(C)CC2)c1C#N	0	-24	0	0	1	51	/	/
CCCCCCOC(=O)C(C#N)c1nc2ccccc2nc1N1CCCCC1 (stereo not drawn)	3	-16	13	1	36	37	/	/
CC(=O)c1c(C)[nH]c(C(=O)OCC(=O)c2ccc3c(c2)NC(=O)CO3)c1C	-2	34	-5	-1	25	/	/	/
N#C/C(=C/c1ccc(Br)o1)C(N)=S	17	76*	4	2	40	4	43*	64*
O=C(CN1C(=O)/C(=C/c2ccc(F)cc2)SC1=S)N1CCN(CCc2ccccn2)CC1	-6	60*	/	0	6	22	-11	/
N=c1n(CCN2CCCCC2)c2ccccc2n1CC(O)c1ccc(Cl)c(Cl)c1 (stereo not drawn)	5	99*	59	2	37	59*	96*	56*
CCCCn1c(=S)[nH]c2ccc(N3CCOCC3)cc2c1=O	-1	27	/	7	/	-7	/	/
C=C(C)[C@@H]1CC=C(CN2CCN(Cc3ccccc3)CC2)CC1	-3	-4	3	0	22	39	/	/
COC(=O)c1ccc(/C=C/C(=O)OCC(=O)NCc2cccs2)cc1	-1	21	-6	2	-9	/	/	/
COc1cccc(C(=O)N/N=C(/c2ccccc2)c2ccccn2)c1	2	84*	101*	22	20	55*	79*	39*
CCn1c(SCC(=O)NC2=NCCS2)nnc1C(C)NC(=O)c1ccccc1Br (stereo not drawn)	-4	11	-3	1	-2	-2	/	/
COc1ccc(-c2c(-c3ccc(O)cc3O)n[nH]c2C(F)(F)F)cc1	-1	40	-3	-1	31	-3	/	/
CC1CCN(CCCCOc2ccc([N+](=O)[O-])cc2)CC1	1	-1	2	1	33	20	/	/
Cn1c(=O)c2c(nc3sccn32)n(C)c1=O	2	6	0	-1	-14	-4	/	/
CCCCC(=O)NC(c1cccs1)c1cc(Cl)c2cccnc2c1O (stereo not drawn)	0	85*	94*	-2	120*	?	75*	28
CCn1cnc2scc(-c3ccccc3)c2c1=O	2	4	-7	1	-8	-20	/	/
CC(C)C1Nc2ccc(C(=O)NCCCN3CCOCC3)cc2NC1=O (stereo not drawn)	1	9	0	2	-8	-6	/	/
CCCc1nc2oc3c(Cl)ncnc3c2c2c1CCCC2	7	100*	-8	3	2	3	12	/
SMILES	XBP1 UPR activ	Mdm2-MdmX inh	Beta apoptosis	UPR CHOP act	CSC inhib	T cruzi inh	Mdm2 MdmX conf	Full FLuc ctr
Cc1cc(C)c2sc(N(CCCN(C)C)C(=O)c3ccc(S(=O)(=O)N(C)Cc4ccccc4)cc3)nc2c1	22	93*	/	7	-7	50	48*	69*
N#C/C(=C\c1ccc(-c2ccc(F)cc2)o1)C(=O)Nc1nc(-c2cccs2)cs1	0	71*	1	1	12	-55	21	/
Cc1cc(-c2onc(C)c2C(=O)N/N=C/c2ccccc2)no1	1	24	-1	-1	-12	-8	/	/
COc1ccccc1/C(C)=N/NC(=S)NCc1ccccc1	2	-20	4	0	12	10	/	/
CCCCOC(=O)NS(=O)(=O)c1sc(CC(C)C)cc1-c1ccc(Cn2c(CC)nc3c(C)cc(C)nc32)cc1	29	89*	-7	12	100*	/	40	72*
Cc1ccc(CN2C(=O)c3ccccc3Sc3ccc(C(=O)NCCN4CCOCC4)cc32)cc1	0	52*	0	1	54	0	54*	69*
CCCCCCc1nc(C(N)=O)c2[nH]c(=O)n(-c3ccccc3F)c2n1	0	20	-2	4	-11	2	/	/
COc1ccc(NC(C)=O)c(C)c1	10	12	-6	0	-12	-4	/	/
COc1ccccc1Nc1nc(NCC(C)C)nc(N)c1[N+](=O)[O-]	14	62*	/	3	24	17	47*	59*
COc1ccc(-c2cc(C(=O)Nc3ccccc3O)c3ccccc3n2)cc1OC	2	52*	17	9	31	-23	52*	107*
CCN1C(=O)CC(c2ccccc2)N(C2CCCC2)c2nc(Nc3ccc(C(=O)NC4CCN(C)CC4)cc3OC)ncc21 (stereo not drawn)	5	98*	19	8	/	/	46*	78*
O=C(Sc1ccc(Cl)cc1)c1cccc(Cn2cc(C(F)(F)F)ccc2=O)c1	13	4	-18	22	11	33	/	/
O=C(O)COc1ccccc1/C=N/NC(=O)CN1CCN(Cc2ccc(Cl)cc2)CC1	-1	-24	-12	0	-9	-6	/	/
Cc1ccc2c(c1)Oc1ccc(NC(=O)CCCl)cc1C(=O)N2	-2	67*	-2	-1	92*	-69	68*	102*

Screening data from PubChem.
